Values after ≈ are worked out from the molar mass of the structure shown.
Legend:
Pseudomonas aeruginosa [1] = test: Antibacterial activity against Pseudomonas aeruginosa ATCC 27853 after 18 to 24 hrs; assay type: functional
Staphylococcus aureus [2] = test: Antibacterial activity against Staphylococcus aureus ATCC 25923 after 18 to 24 hrs; assay type: functional
Bacillus subtilis [3] = test: Antibacterial activity against Bacillus subtilis ATCC 6633 after 24 hrs by broth dilution technique; assay type: functional; conditions: ATCC 6633, 24 h
Method in brief: (§1)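 MIC by broth dilution: nutrient broth containing logarithmic two-fold serial dilutions of compound was inoculated with about 5 × 10⁵ c.f.u. of actively dividing bacteria.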

Staphylococcus aureus [4] = test: Antibacterial activity against Staphylococcus aureus ATCC 25923 at 100 ug/ml after 24 hrs by disc-diffusion method; assay type: functional; conditions: ATCC 25923, 24 h, read-out: IZ
Bacillus subtilis [5] = test: Antibacterial activity against Bacillus subtilis ATCC 6633 at 200 ug/ml after 24 hrs by disc-diffusion method; assay type: functional; conditions: ATCC 6633, 24 h, read-out: IZ
Staphylococcus aureus [6] = test: Antibacterial activity against Staphylococcus aureus ATCC 25923 at 200 ug/ml after 24 hrs by disc-diffusion method; assay type: functional; conditions: ATCC 25923, 24 h, read-out: IZ
Pseudomonas aeruginosa [7] = test: Antibacterial activity against Pseudomonas aeruginosa ATCC 27853 at 100 ug/ml after 24 hrs by disc-diffusion method; assay type: functional; conditions: ATCC 27853, 24 h, read-out: IZ
Pseudomonas aeruginosa [8] = test: Antibacterial activity against Pseudomonas aeruginosa ATCC 27853 at 200 ug/ml after 24 hrs by disc-diffusion method; assay type: functional; conditions: ATCC 27853, 24 h, read-out: IZ
Pseudomonas aeruginosa [9] = test: Antibacterial activity against Pseudomonas aeruginosa ATCC 27853 after 24 hrs by broth dilution technique; assay type: functional; conditions: ATCC 27853, 24 h; method in brief: as §1
Candida albicans [10] = test: Antifungal activity against Candida albicans at 100 ug/ml after 48 hrs by agar diffusion method; assay type: functional; conditions: read-out: IZ
Method in brief: (§2)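 Agar well diffusion on Sabouraud agar (peptone 1 g, D-glucose 4 g, agar 2 g per 100 ml water, pH 5.7). Plates were lawned with a saline suspension of spores, excess was decanted, and plates were dried 1 h at 37 °C. Compounds in DMSO went into punched wells, and inhibition zones were measured against controls, with voriconazole as standard.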

Candida albicans [11] = test: Antifungal activity against Candida albicans at 200 ug/ml after 48 hrs by agar diffusion method; assay type: functional; conditions: read-out: IZ; method in brief: as §2
Escherichia coli [12] = test: Antibacterial activity against Escherichia coli ATCC 25922 at 100 ug/ml after 24 hrs by disc-diffusion method; assay type: functional; conditions: ATCC 25922, 24 h, read-out: IZ
Bacillus subtilis [13] = test: Antibacterial activity against Bacillus subtilis ATCC 6633 at 100 ug/ml after 24 hrs by disc-diffusion method; assay type: functional; conditions: ATCC 6633, 24 h, read-out: IZ
Escherichia coli [14] = test: Antibacterial activity against Escherichia coli ATCC 25922 at 200 ug/ml after 24 hrs by disc-diffusion method; assay type: functional; conditions: ATCC 25922, 24 h, read-out: IZ
Escherichia coli [15] = test: Antibacterial activity against Escherichia coli ATCC 25922 after 18 to 24 hrs; assay type: functional
Candida albicans [16] = test: Antifungal activity against Candida albicans after 48 hrs; assay type: functional
Staphylococcus aureus [17] = test: Antibacterial activity against Staphylococcus aureus ATCC 25923 after 24 hrs by broth dilution technique; assay type: functional; conditions: ATCC 25923, 24 h; method in brief: as §1
Aspergillus niger [18] = test: Antifungal activity against Aspergillus niger at 100 ug/ml after 3 to 4 days by agar diffusion method; conditions: read-out: IZ
Bacillus subtilis [19] = test: Antibacterial activity against Bacillus subtilis ATCC 6633 after 18 to 24 hrs; assay type: functional
Aspergillus niger [20] = test: Antifungal activity against Aspergillus niger after 48 hrs; assay type: functional
Aspergillus niger [21] = test: Antifungal activity against Aspergillus niger at 200 ug/ml after 48 hrs by agar diffusion method; assay type: functional; conditions: read-out: IZ; method in brief: as §2
Escherichia coli [22] = test: Antibacterial activity against Escherichia coli ATCC 25922 after 24 hrs by broth dilution technique; assay type: functional; conditions: ATCC 25922, 24 h; method in brief: as §1

| SMILES | MIC (Bacillus subtilis [3]) [µg/mL] | MIC (Pseudomonas aeruginosa [9]) [µg/mL] | MIC (Candida albicans [16]) [µg/mL] | MIC (Staphylococcus aureus [17]) [µg/mL] | MBC (Pseudomonas aeruginosa [1]) [µg/mL] | MBC (Staphylococcus aureus [2]) [µg/mL] | zone of inhibition at 100 µg/mL (Staphylococcus aureus [4]) [mm] | zone of inhibition at 200 µg/mL (Bacillus subtilis [5]) [mm] | zone of inhibition at 200 µg/mL (Staphylococcus aureus [6]) [mm] | zone of inhibition at 100 µg/mL (Pseudomonas aeruginosa [7]) [mm] | zone of inhibition at 200 µg/mL (Pseudomonas aeruginosa [8]) [mm] | zone of inhibition at 100 µg/mL (Candida albicans [10]) [mm] | zone of inhibition at 200 µg/mL (Candida albicans [11]) [mm] | zone of inhibition at 100 µg/mL (Escherichia coli [12]) [mm] | zone of inhibition at 100 µg/mL (Bacillus subtilis [13]) [mm] | zone of inhibition at 200 µg/mL (Escherichia coli [14]) [mm] | MBC (Escherichia coli [15]) [µg/mL] | MFC (Candida albicans [16]) [µg/mL] | zone of inhibition at 100 µg/mL (Aspergillus niger [18]) [mm] | MBC (Bacillus subtilis [19]) [µg/mL] | other results |
| --- | --- | --- | --- | --- | --- | --- | --- | --- | --- | --- | --- | --- | --- | --- | --- | --- | --- | --- | --- | --- | --- |
| COc1cc(/C=C/C(=O)c2ccccc2)ccc1OCc1nnc(-c2ccccc2O)o1 | 6 (≈ 14 µM) | 6 (≈ 14 µM) | 6 (≈ 14 µM) | 6 (≈ 14 µM) | 12.5 (≈ 29.2 µM) | 12.5 (≈ 29.2 µM) | 17 | 16 | 19 | 25 | 27 | 18 | 20 | 20 | 15 | 22 | 12.5 (≈ 29.2 µM) | 12.5 (≈ 29.2 µM) | 22 | 12.5 (≈ 29.2 µM) | MFC (Aspergillus niger [20]): 12.5 µg/mL (≈ 29.2 µM); MIC (Aspergillus niger [20]): 6 µg/mL (≈ 14 µM); zone of inhibition at 200 µg/mL (Aspergillus niger [21]): 25 mm; MIC (Escherichia coli [22]): 6 µg/mL (≈ 14 µM) |
| COc1cc(/C=C/C(=O)c2ccccc2)ccc1OCc1nnc(COc2ccccc2)o1 | 12.5 (≈ 28.3 µM) | 12.5 (≈ 28.3 µM) | 12.5 (≈ 28.3 µM) | 6 (≈ 13.6 µM) | 25 (≈ 56.5 µM) | 12.5 (≈ 28.3 µM) | 15 | 14 | 17 | 23 | 24 | 16 | 18 | 18 | 12 | 20 | 12.5 (≈ 28.3 µM) | 25 (≈ 56.5 µM) | 22 | 25 (≈ 56.5 µM) | MFC (Aspergillus niger [20]): 12.5 µg/mL (≈ 28.3 µM); MIC (Aspergillus niger [20]): 6 µg/mL (≈ 13.6 µM); zone of inhibition at 200 µg/mL (Aspergillus niger [21]): 25 mm; MIC (Escherichia coli [22]): 12.5 µg/mL (≈ 28.3 µM) |
| COc1ccc(C(=O)/C=C/c2ccc(OCc3nnc(-c4ccccc4)o3)c(OC)c2)cc1 | 6 (≈ 13.6 µM) | 12.5 (≈ 28.3 µM) | 6 (≈ 13.6 µM) | 12.5 (≈ 28.3 µM) | 50 (≈ 113 µM) | 25 (≈ 56.5 µM) | 16 | 14 | 18 | 25 | 26 | 15 | 17 | 19 | 12 | 21 | 25 (≈ 56.5 µM) | 25 (≈ 56.5 µM) | 23 | 12.5 (≈ 28.3 µM) | MFC (Aspergillus niger [20]): 25 µg/mL (≈ 56.5 µM); MIC (Aspergillus niger [20]): 12.5 µg/mL (≈ 28.3 µM); zone of inhibition at 200 µg/mL (Aspergillus niger [21]): 24 mm; MIC (Escherichia coli [22]): 12.5 µg/mL (≈ 28.3 µM) |
| COc1ccc(C(=O)/C=C/c2ccc(OCc3nnc(COc4ccccc4)o3)c(OC)c2)cc1 | 12.5 (≈ 26.5 µM) | 25 (≈ 52.9 µM) | 12.5 (≈ 26.5 µM) | 12.5 (≈ 26.5 µM) | 12.5 (≈ 26.5 µM) | 25 (≈ 52.9 µM) | 17 | 16 | 19 | 26 | 28 | 11 | 14 | 21 | 13 | 22 | 12.5 (≈ 26.5 µM) | 25 (≈ 52.9 µM) | 16 | 12.5 (≈ 26.5 µM) | MFC (Aspergillus niger [20]): 12.5 µg/mL (≈ 26.5 µM); MIC (Aspergillus niger [20]): 6 µg/mL (≈ 12.7 µM); zone of inhibition at 200 µg/mL (Aspergillus niger [21]): 19 mm; MIC (Escherichia coli [22]): 25 µg/mL (≈ 52.9 µM) |

Continued, in another order:

| MIC (Bacillus subtilis [3]) [µg/mL] | MIC (Pseudomonas aeruginosa [9]) [µg/mL] | MIC (Candida albicans [16]) [µg/mL] | MIC (Staphylococcus aureus [17]) [µg/mL] | SMILES | MBC (Pseudomonas aeruginosa [1]) [µg/mL] | MBC (Staphylococcus aureus [2]) [µg/mL] | zone of inhibition at 100 µg/mL (Staphylococcus aureus [4]) [mm] | zone of inhibition at 200 µg/mL (Bacillus subtilis [5]) [mm] | zone of inhibition at 200 µg/mL (Staphylococcus aureus [6]) [mm] | zone of inhibition at 100 µg/mL (Pseudomonas aeruginosa [7]) [mm] | zone of inhibition at 200 µg/mL (Pseudomonas aeruginosa [8]) [mm] | zone of inhibition at 100 µg/mL (Candida albicans [10]) [mm] | zone of inhibition at 200 µg/mL (Candida albicans [11]) [mm] | zone of inhibition at 100 µg/mL (Escherichia coli [12]) [mm] | zone of inhibition at 100 µg/mL (Bacillus subtilis [13]) [mm] | zone of inhibition at 200 µg/mL (Escherichia coli [14]) [mm] | MBC (Escherichia coli [15]) [µg/mL] | MFC (Candida albicans [16]) [µg/mL] | zone of inhibition at 100 µg/mL (Aspergillus niger [18]) [mm] | MBC (Bacillus subtilis [19]) [µg/mL] | other results |
| --- | --- | --- | --- | --- | --- | --- | --- | --- | --- | --- | --- | --- | --- | --- | --- | --- | --- | --- | --- | --- | --- |
| 6 (≈ 13.4 µM) | 25 (≈ 55.9 µM) | 25 (≈ 55.9 µM) | 12.5 (≈ 28 µM) | COc1cc(/C=C/C(=O)c2ccccc2)ccc1OCc1nnc(-c2ccc(Cl)cc2)o1 | 50 (≈ 112 µM) | 25 (≈ 55.9 µM) | 12 | 11 | 14 | 19 | 22 | 12 | 15 | 16 | 9 | 18 | 25 (≈ 55.9 µM) | 50 (≈ 112 µM) | 18 | 12.5 (≈ 28 µM) | MFC (Aspergillus niger [20]): 25 µg/mL (≈ 55.9 µM); MIC (Aspergillus niger [20]): 12.5 µg/mL (≈ 28 µM); zone of inhibition at 200 µg/mL (Aspergillus niger [21]): 20 mm; MIC (Escherichia coli [22]): 12.5 µg/mL (≈ 28 µM) |
| 12.5 (≈ 27.4 µM) | 12.5 (≈ 27.4 µM) | 12.5 (≈ 27.4 µM) | 12.5 (≈ 27.4 µM) | COc1ccc(C(=O)/C=C/c2ccc(OCc3nnc(-c4ccc(C)cc4)o3)c(OC)c2)cc1 | 25 (≈ 54.8 µM) | 25 (≈ 54.8 µM) | 15 | 14 | 17 | 23 | 24 | 16 | 18 | 19 | 12 | 21 | 25 (≈ 54.8 µM) | 25 (≈ 54.8 µM) | 20 | 25 (≈ 54.8 µM) | MFC (Aspergillus niger [20]): 25 µg/mL (≈ 54.8 µM); MIC (Aspergillus niger [20]): 12.5 µg/mL (≈ 27.4 µM); zone of inhibition at 200 µg/mL (Aspergillus niger [21]): 23 mm; MIC (Escherichia coli [22]): 6 µg/mL (≈ 13.1 µM) |
| 6 (≈ 13.1 µM) | 12.5 (≈ 27.3 µM) | 6 (≈ 13.1 µM) | 6 (≈ 13.1 µM) | COc1ccc(C(=O)/C=C/c2ccc(OCc3nnc(-c4ccccc4O)o3)c(OC)c2)cc1 | 25 (≈ 54.5 µM) | 6 (≈ 13.1 µM) | 21 | 20 | 23 | 30 | 32 | 19 | 21 | 25 | 18 | 26 | 12.5 (≈ 27.3 µM) | 12.5 (≈ 27.3 µM) | 25 | 12.5 (≈ 27.3 µM) | MFC (Aspergillus niger [20]): 12.5 µg/mL (≈ 27.3 µM); MIC (Aspergillus niger [20]): 6 µg/mL (≈ 13.1 µM); zone of inhibition at 200 µg/mL (Aspergillus niger [21]): 26 mm; MIC (Escherichia coli [22]): 6 µg/mL (≈ 13.1 µM) |

Reference: ChEMBL document CHEMBL1629517, “Molecular properties prediction, synthesis and antimicrobial activity of some newer oxadiazole derivatives” (2010)
